# Assay outcomes: PubChem BioAssay, Broad Institute
# CAL PDZ FP-1 = untagged CAL PDZ binding inhibitors, primary screen, biochemical, fluorescence polarization, HTS; Golgi-associated PDZ and coiled-coil motif-containing protein (Homo sapiens), Q9HD26; purified CAL PDZ, TMR-peptide fluorescence polarization, 1 h; inhibition, % at 24.9 µM; 300,000 compounds, 0.92% hits;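 active means mean inhibition of at least 30% with at least half of replicates also reaching 30%; inconclusive means no clear call, values can overlap the other calls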;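 further: 0% = DMSO neutral control and 100% = excess unlabeled competitor peptide PRC23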
# CAL PDZ FP-2 = CAL PDZ peptide-binding inhibitors, primary screen, biochemical, fluorescence polarization, Cer-tagged CAL PDZ, HTS; Golgi-associated PDZ and coiled-coil motif-containing protein (Homo sapiens), Q9HD26; purified CAL PDZ, TMR-peptide fluorescence polarization, 1 h; inhibition, % at 20 µM; 330,000 compounds, 0.02% hits;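 active means highest replicate inhibition of at least 40%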;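 further: plate controls were DMSO neutral control wells for no effect and unlabeled competitor peptide control wells for full effect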
#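 Test system: purified CerCALP PDZ construct; Compound dosing: one concentration, 20 µM compound; Also added: TMR-labelled reporter peptide T*-PRC34 bound in PDZ groove; Read-out: inhibition from polarization loss; Controls: unlabelled peptide and DMSO controls; Signal: FP readout, S and P plane fluorescence; Incubation: 1 h at RT.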
# DENV2 CPE rescue = inhibitors of DENV2 cytopathic effect, primary screen, cell-based, plate reader, single concentration | DENV2-infected cells, cytopathic effect rescue | AID 651640, 2012 | 350,000 compounds, 1.7% hits | CPE inhibition, % at 9.99 µM; in the data active means CPE inhibition above about 20%, passing the limit was not always enough; inconclusive means no clear call, values can overlap the other calls; tested in BHK-21 cells;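 further: 0% = median of neutral control wells and 100% = median of positive control wells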
# S100A4 MyoIIA = inhibitors of S100A4-myosin IIA peptide binding, primary screen, biochemical, fluorescence polarization, TAMRA-MyoIIA peptide; Protein S100-A4 (Homo sapiens), P26447; AID 652163, 2013; 360,000 compounds, 0.14% hits; inhibition, % at 10.7 µM;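 active means mean inhibition of at least 70% across replicates, with every replicate also reaching that level; inconclusive means mean inhibition reaches 70% but some replicates fall short; inactive means mean inhibition below 70%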
#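 Material: S100A4 monomer protein / Buffer or medium: 50 mM HEPES pH 7.2, 10 mM CaCl2, 100 mM KCl / Times: 5 min incubation before reading / Benchmarks: neutral control DMSO, positive control TFP / Reagent: labelled myosin peptide probe, 5 nM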
# ERAP1 HTS inh = human ERAP1 aminopeptidase inhibitors, primary screen, biochemical, single point, plate reader | Endoplasmic reticulum aminopeptidase 1 (Homo sapiens), Q9NZ08 | recombinant ERAP1, Leu-AMC fluorescence, 60 min | inhibition, % at 10.7 µM | 340,000 compounds, 0.15% hits | AID 652197, 2013;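 active means mean replicate inhibition of at least 30%, or all replicates individually reaching that 30% level; inactive means mean below 30% and not every replicate reaching it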;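 further: 0% = neutral control wells and 100% = L-leucinethiol positive control wells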
# SIRT5 block = SIRT5 desuccinylase inhibitors, primary screen, biochemical, fluorescence imaging, single point, set 5; NAD-dependent protein deacylase sirtuin-5, mitochondrial (Homo sapiens), Q9NXA8; Purified SirT5, succinyl-peptide AMC, trypsin-coupled fluorescence; inhibition, % at 15 µM; 330,000 compounds, 1.1% hits; in the data active means inhibition above about 15%; inconclusive means no clear call, values can overlap the other calls
# * = called active by the depositor; ? = inconclusive; nt = no result shown; ! = a repeat was not active. Most compounds without a hit are left out; they make up all but 2.9% or so of the library.
SMILES,CAL PDZ FP-1,CAL PDZ FP-2,DENV2 CPE rescue,S100A4 MyoIIA,ERAP1 HTS inh,SIRT5 block
CCOC(=O)C1CCN(C(=O)C2CC(=O)N(c3ccc4c(c3)OCCO4)C2)CC1 (centres undefined),-3.9,nt,61.5*,-1.4,-1.5,-2.0
CCCc1nc(Cl)c(C#N)c2c1CCCC2,-0.3,-2.5,nt,1.6,1.2,111.8*
C[C@@H]1CN([C@@H](C)CO)S(=O)(=O)c2ccc(C#Cc3ccncc3)cc2O[C@@H]1CN(C)S(=O)(=O)c1ccc(F)cc1,nt,nt,3.5,-11.8,2.7,-13.7
C[C@H](CO)N1C[C@H](C)[C@@H](CN(C)Cc2ccc(F)cc2)Oc2cc(C#CCN(C)C)ccc2S1(=O)=O,nt,nt,-2.9,-6.6,-1.3,2.0
O=C(NCCS(=O)(=O)NC1CCCC1)c1ccccc1,-5.1,-3.0,0.1,-1.7,0.3,16.7*
COC(=O)c1nc(Cl)c(Cl)c(N)c1Cl,4.3,-0.8,4.0,-5.2,7.6,16.6*
CCCCC(=O)Nc1ccc2c(c1)nc(CCNC(=O)c1ccco1)n2C,-0.8,-2.2,5.9,-3.0,-2.4,22.9*
CCCNC(=O)[C@@H]1[C@@H](CO)[C@@H]2Cn3c(ccc(-c4ccc(OC)cc4)c3=O)[C@@H]2N1CCC,nt,nt,-1.8,2.0,-0.1,-14.1
O=C(C[C@@H]1C=C[C@H](NC(=O)c2ccc3c(c2)OCO3)[C@@H](CO)O1)NCc1ccc(Cl)cc1,nt,nt,-4.4,-5.2,-0.3,-1.4
O=C(Nc1cccc(S(=O)(=O)N2CCCCCC2)c1)c1ccc2ccccc2n1,-6.6,-3.6,21.6*,1.8,-0.6,-6.9
O=C(O)CC(c1ccccc1)n1cccc1 (centres undefined),-10.0,-1.1,nt,nt,nt,nt
CN(C)C(=O)C[C@H]1CC[C@@H]2[C@H](COC[C@H](O)CN2Cc2nccs2)O1,nt,nt,14.1,28.0,-2.2,-2.8
Nc1ccccc1-n1cccc1,30.9*,-0.2,-0.9,-6.8,nt,-8.7
O=C(N/N=C\c1cccc(Cl)c1)c1ccc(Cn2cc(Br)c([N+](=O)[O-])n2)o1,86.3*,4.4,nt,nt,nt,nt
Cc1ccccc1-c1ccc(C2[C@@H]3CN(C(=O)c4cnccn4)C[C@H]2N3)cc1 (some centres undefined),nt,nt,29.2*!,nt,nt,nt
CC(C)NC(=O)NNC(=O)c1nn(-c2ccc(F)cc2)ccc1=O,-5.4,0.6,11.4,0.2,nt,22.2*
C[C@@H]1CN([C@H](C)CO)S(=O)(=O)c2ccc(C#Cc3ccc(F)cc3)cc2O[C@H]1CN(C)C(=O)NC1CCCCC1,nt,nt,0.4,7.5,1.1,18.1*
C/C(N)=C(/C#N)C(=O)CSc1nnc(Nc2ccccc2)s1,-8.1,-1.4,-2.3,-1.3,3.0,18.2*
CC(C)NC(=O)Nc1ccc2c(c1)C(=O)N([C@H](C)CO)C[C@@H](C)[C@H](CN(C)S(=O)(=O)c1ccccc1)OCCCC[C@@H](C)O2,nt,nt,-2.9,120.9*,-6.0,5.1
CCNC(=O)Nc1ccc2c(c1)C(=O)N(C)[C@@H]1CC[C@H](CC(=O)Nc3ccccc3)O[C@H]1CO2,nt,nt,-4.0,6.6,1.1,-10.1
COC(=O)[C@@H](Cc1ccccc1)NC(=O)CC[C@H]1O[C@@H](n2cc(C)c(=O)[nH]c2=O)C[C@@H]1O,-5.6,0.3,14.2,3.8,-6.2,-0.7
C[C@H]1CN([C@@H](C)CO)C(=O)Cc2cc(NC(=O)Nc3cccc4ccccc34)ccc2O[C@@H]1CN(C)C(=O)NC1CCCCC1,nt,nt,16.2,5.9,2.9,-0.2
CN(C)CCNc1ccc2ncn3c4ccc(O)cc4c(=O)c1c23,-2.2,0.8,12.1,3.0,33.3*,1.1
O=C(O)c1cccc(-n2cccc2/C=C2/NC(=O)N(c3cccc(Cl)c3)C2=O)c1,-6.2,-3.3,-2.9,3.2,17.4,9.2
O=C(N[C@H]1CC[C@H](CCNS(=O)(=O)c2ccc(F)cc2)O[C@@H]1CO)c1ccccn1,nt,nt,18.7,2.6,-2.5,-4.3
SMILES,CAL PDZ FP-1,CAL PDZ FP-2,DENV2 CPE rescue,S100A4 MyoIIA,ERAP1 HTS inh,SIRT5 block
C[C@@H]1CCCCO[C@H](CN(C)C(=O)Nc2ccc(F)cc2)[C@@H](C)CN([C@@H](C)CO)C(=O)c2cc(NS(=O)(=O)c3ccccc3)ccc2O1,nt,nt,-10.9,-15.2,-3.5,1.4
COc1ccc2c3c(n(C)c2c1)[C@@H](CO)N(Cc1ccccc1)CC31CN(S(C)(=O)=O)C1,nt,nt,7.1,nt,nt,nt
COc1ccc(S(=O)(=O)N2CCOCC2)cc1NC(=O)CSc1n[nH]c(C(C)C)n1,-2.0,0.0,-2.4,-1.3,1.2,20.1*
CN(C)CCCNC(=O)C[C@@H]1CC[C@@H]2[C@H](COc3ccc(NC(=O)C4CCC4)cc3C(=O)N2C)O1,nt,nt,-0.4,1.9,-3.2,-1.8
Cc1noc(C)c1NC(=O)Nc1ccc2c(c1)C(=O)N([C@H](C)CO)C[C@H](C)[C@@H](CN(C)Cc1ccc(C(F)(F)F)cc1)OCCCC[C@@H](C)O2,nt,nt,-8.7,-8.6,4.0,26.2*
COc1ccc(/C=C2\Oc3cc(OCC(N)=O)ccc3C2=O)cc1OC,-3.9,nt,44.8*,-1.7,1.9,-1.2
COc1ccc(-c2cnc3c(c2)C(=O)N([C@H](C)CO)C[C@H](C)[C@@H](CN(C)Cc2ccccc2)O3)cc1,nt,nt,?,-14.2,-1.0,0.1
CO[C@H]1CN(C)C(=O)c2ccc(NC(=O)Nc3ccc(Cl)c(Cl)c3)cc2OC[C@H](C)NC[C@H]1C,nt,nt,6.7,-5.5,-1.3,100.3*
Cc1cc(C(=O)NNC(=O)c2ccc(Cl)c(S(N)(=O)=O)c2)c(C)o1,64.1*,0.1,6.4,0.7,-2.1,-4.3
Cc1ccc(S(=O)(=O)N(C)C[C@@H]2Oc3ccc(NC(=O)Nc4c(C)noc4C)cc3CC(=O)N([C@@H](C)CO)C[C@H]2C)cc1,nt,nt,-3.9,0.3,1.7,-2.5
O=C(c1cccnc1)N1CC2(C1)[C@H](c1ccccc1)[C@@H](CO)N2CC1CC1,nt,nt,9.9,-12.2,2.9,-0.7
